The structures appear in SMILES notation. Active and inactive are the calls of the source. The rule behind the calls is not given here.

Test [1] deals with Nucleic Acid. Nature of the test: Thermal stabilization of HIV TAR RNA assessed as change in melting temperature at 1:1 ligand to RNA ratio by UV-vis spectrophotometric analysis. The class given is nucleic-acid assay. The conditions noted are these: Human immunodeficiency virus.
Test [2] concerns the target Nucleic Acid. The experiment in a line: Displacement of fluorescein and rhodamine-labeled TAT peptide from HIV TAR RNA by FRET assay. The test is classed as nucleic-acid assay, Human immunodeficiency virus. In outline: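 Tat peptide carrying fluorescein/rhodamine FRET pair mixed 1:1 with TAR RNA (100 nM each) in 50 mM Tris, 20 mM KCl, pH 7.4. Complex titrated with ligand until fluorescence stopped changing; displacement read as loss of fluorescein emission. Isotherm fitted to a dose-response curve to give IC50, the level displacing 50% of bound peptide.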

In test [3] the target is Nucleic Acid. Nature of the test: Displacement of ethidium bromide from HIV TAR RNA by fluorescent intercalator displacement assay. The test is classed as nucleic-acid assay, Human immunodeficiency virus. In outline: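 TAR RNA prebound with ethidium bromide, then titrated successively with ligand to displace the intercalator. The resulting binding isotherm was analysed for DC50, the ligand concentration displacing 50% of bound dye.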

Test [4] relates to Nucleic Acid. The experiment in a line: Binding affinity to HIV TAR RNA at 1.6 equiv after 5 mins by circular dichroism analysis. To be noted: Human immunodeficiency virus. The test is classed as nucleic-acid assay. In outline: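 TAR RNA titrated serially with ligand in small increments; after each addition the complex was stirred and equilibrated 5 min before recording the CD spectrum (average of three scans). Buffer 10 mM sodium cacodylate, 0.5 mM EDTA, 100 mM KCl, pH 6.8, at 20 °C.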

The nature of test [5]: Displacement of fluorescein-labeled REV peptide from HIV RRE RNA after 1 hr by fluorescence polarization assay. More on the design: species or system Human immunodeficiency virus.

Turning to `CN1CCN(c2ccc3nc(-c4ccc(OCc5cn(CCCCCCCCCCn6cc(CCCCc7cn(C[C@H]8O[C@@H](O[C@@H]9[C@@H](O)[C@H](N)C[C@H](N)[C@H]9O[C@H]9O[C@H](CN)[C@@H](O)[C@H](O)[C@H]9N)[C@H](O)[C@@H]8O[C@H]8O[C@@H](CN)[C@@H](O)[C@H](O)[C@H]8N)nn7)nn6)nn5)cc4)[nH]c3c2)CC1`, the ΔTm in the test with Nucleic Acid [1] was determined as 4 °C. This compound also came in with an IC50 on Nucleic Acid [2] of 1380 nM. On Nucleic Acid [3], the DC50 was found to be 180 nM.
Turning to `CN1CCN(c2ccc3nc(-c4ccc(OCCn5cc(-c6ccc(-c7cn(C[C@H]8O[C@@H](O[C@@H]9[C@@H](O)[C@H](N)C[C@H](N)[C@H]9O[C@H]9O[C@H](CN)[C@@H](O)[C@H](O)[C@H]9N)[C@H](O)[C@@H]8O[C@H]8O[C@@H](CN)[C@@H](O)[C@H](O)[C@H]8N)nn7)cc6)nn5)cc4)[nH]c3c2)CC1`, in the test with Nucleic Acid [1], the ΔTm is 3 °C. For the same compound, at Nucleic Acid [2], the IC50 was 379 nM. The DC50 at Nucleic Acid [3] is 180 nM.
For `C#CCOc1ccc(-c2nc3ccc(N4CCN(C)CC4)cc3[nH]2)cc1`, the ΔTm in the test with Nucleic Acid [1] was 1 °C.
As for `CN1CCN(c2ccc3nc(-c4ccc(OCc5cn(CCCCCn6cc(CCCCc7cn(C[C@H]8O[C@@H](O[C@@H]9[C@@H](O)[C@H](N)C[C@H](N)[C@H]9O[C@H]9O[C@H](CN)[C@@H](O)[C@H](O)[C@H]9N)[C@H](O)[C@@H]8O[C@H]8O[C@@H](CN)[C@@H](O)[C@H](O)[C@H]8N)nn7)nn6)nn5)cc4)[nH]c3c2)CC1`, the ΔTm in the test on Nucleic Acid [1] was 2.1 °C. In addition, the IC50 on Nucleic Acid [2] worked out at 851 nM. At Nucleic Acid [3], this compound displayed a DC50 of 150 nM.
`CN1CCN(c2ccc3nc(-c4ccc(OCCn5cc(CCc6cn(C[C@H]7O[C@@H](O[C@@H]8[C@@H](O)[C@H](N)C[C@H](N)[C@H]8O[C@H]8O[C@H](CN)[C@@H](O)[C@H](O)[C@H]8N)[C@H](O)[C@@H]7O[C@H]7O[C@@H](CN)[C@@H](O)[C@H](O)[C@H]7N)nn6)nn5)cc4)[nH]c3c2)CC1`: the shift in melting temperature (ΔTm) in the test on Nucleic Acid [1] was found to be 3.4 °C. This compound displayed a 50% inhibitory concentration (IC50) on Nucleic Acid [2] of 337 nM. Moreover, the DC50 at Nucleic Acid [3] came out at 83 nM.
On the same counts, the results for `CN1CCN(c2ccc3nc(-c4ccc(OCc5cn(Cn6cc(CCCCc7cn(C[C@H]8O[C@@H](O[C@@H]9[C@@H](O)[C@H](N)C[C@H](N)[C@H]9O[C@H]9O[C@H](CN)[C@@H](O)[C@H](O)[C@H]9N)[C@H](O)[C@@H]8O[C@H]8O[C@@H](CN)[C@@H](O)[C@H](O)[C@H]8N)nn7)nn6)nn5)cc4)[nH]c3c2)CC1` are 2.5 °C, 411 nM and 184 nM.
Turning to `CN1CCN(c2ccc3nc(-c4ccc(OCCn5cc(COCc6cn(C[C@H]7O[C@@H](O[C@@H]8[C@@H](O)[C@H](N)C[C@H](N)[C@H]8O[C@H]8O[C@H](CN)[C@@H](O)[C@H](O)[C@H]8N)[C@H](O)[C@@H]7O[C@H]7O[C@@H](CN)[C@@H](O)[C@H](O)[C@H]7N)nn6)nn5)cc4)[nH]c3c2)CC1`, in the test with Nucleic Acid [1], the shift in melting temperature (ΔTm) was 3 °C. Also, the IC50 at Nucleic Acid [2] was found to be 1280 nM. On Nucleic Acid [3], this compound showed a DC50 of 78 nM.
On the same counts, the results for `CN1CCN(c2ccc3nc(-c4ccc(OCc5cn(CCCCCCn6cc(CCCCc7cn(C[C@H]8O[C@@H](O[C@@H]9[C@@H](O)[C@H](N)C[C@H](N)[C@H]9O[C@H]9O[C@H](CN)[C@@H](O)[C@H](O)[C@H]9N)[C@H](O)[C@@H]8O[C@H]8O[C@@H](CN)[C@@H](O)[C@H](O)[C@H]8N)nn7)nn6)nn5)cc4)[nH]c3c2)CC1` are 3.8 °C, 1370 nM and 200 nM.
With `CN1CCN(c2ccc3nc(-c4ccc(OCCn5cc(CCCCCCc6cn(C[C@H]7O[C@@H](O[C@@H]8[C@@H](O)[C@H](N)C[C@H](N)[C@H]8O[C@H]8O[C@H](CN)[C@@H](O)[C@H](O)[C@H]8N)[C@H](O)[C@@H]7O[C@H]7O[C@@H](CN)[C@@H](O)[C@H](O)[C@H]7N)nn6)nn5)cc4)[nH]c3c2)CC1`, the shift in melting temperature (ΔTm) in the test on Nucleic Acid [1] came to 5.4 °C. At Nucleic Acid [2], this compound had an IC50 of 949 nM. For the same compound, the DC50 on Nucleic Acid [3] turned out to be 81 nM.
With `NC[C@@H]1O[C@H](O[C@H]2[C@@H](O)[C@H](O[C@@H]3[C@@H](O)[C@H](N)C[C@H](N)[C@H]3O[C@H]3O[C@H](CN)[C@@H](O)[C@H](O)[C@H]3N)O[C@@H]2CO)[C@H](N)[C@@H](O)[C@@H]1O` [FRAMYCETIN], the ΔTm with Nucleic Acid [1] amounted to 2 °C. For the same compound, the IC50 at Nucleic Acid [2] is 1470 nM.
For the compound `CN1CCN(c2ccc3nc(-c4ccc(OCc5cn(C[C@H]6O[C@@H](O[C@@H]7[C@@H](O)[C@H](N)C[C@H](N)[C@H]7O[C@H]7O[C@H](CN)[C@@H](O)[C@H](O)[C@H]7N)[C@H](O)[C@@H]6O[C@H]6O[C@@H](CN)[C@@H](O)[C@H](O)[C@H]6N)nn5)cc4)[nH]c3c2)CC1`, the outcome in the test with Nucleic Acid [4] was Active. Further, the values for the IC50 (in test [5]; on Nucleic Acid [2]) were 768 nM and 272 nM, respectively. For the same compound, the ΔTm with Nucleic Acid [1] is 5.6 °C. This compound also yielded a DC50 at Nucleic Acid [3] of 33 nM.
Turning to `CN1CCN(c2ccc3nc(-c4ccc(OCCn5cc(CCCc6cn(C[C@H]7O[C@@H](O[C@@H]8[C@@H](O)[C@H](N)C[C@H](N)[C@H]8O[C@H]8O[C@H](CN)[C@@H](O)[C@H](O)[C@H]8N)[C@H](O)[C@@H]7O[C@H]7O[C@@H](CN)[C@@H](O)[C@H](O)[C@H]7N)nn6)nn5)cc4)[nH]c3c2)CC1`, in the test with Nucleic Acid [1], the ΔTm came to 4.1 °C. Further, the IC50 on Nucleic Acid [2] was 507 nM. Further, on Nucleic Acid [3], the DC50 was determined as 140 nM.

The values are drawn from ChEMBL document CHEMBL2429818, “Recognition of HIV-TAR RNA using neomycin-benzimidazole conjugates” (Bioorg Med Chem Lett, 2013).
